The source of these data is PubChem BioAssay AID504524 (Sanford-Burnham Center for Chemical Genomics, 2011).

The structures appear in SMILES notation. The source made the active and inactive calls.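 How the source made its calls: active means mean EC50 below 10 µM; inactive means the rest.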

This test concerns the target Apelin receptor (Homo sapiens) (UniProt P35414). Put plainly: apelin receptor activation by small molecules – cell-based, CHO-K1 AGTRL-1, PathHunter luminescence, set 5, SAR follow-up (AID 504524). The note with it: CHO-K1 AGTRL-1 PathHunter beta-arrestin. Put shortly:
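assay system = CHO-K1 cells, APJ and β-arrestin complementation reporter | timing = overnight seeding, 90 min exposure at 25 °C, 60 min detection | technique = luminescence from β-galactosidase fragment complementation, PathHunter detection reagent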

Sequence of Apelin receptor (Homo sapiens) (P35414 whole entry, looked up, the tested form may be a part): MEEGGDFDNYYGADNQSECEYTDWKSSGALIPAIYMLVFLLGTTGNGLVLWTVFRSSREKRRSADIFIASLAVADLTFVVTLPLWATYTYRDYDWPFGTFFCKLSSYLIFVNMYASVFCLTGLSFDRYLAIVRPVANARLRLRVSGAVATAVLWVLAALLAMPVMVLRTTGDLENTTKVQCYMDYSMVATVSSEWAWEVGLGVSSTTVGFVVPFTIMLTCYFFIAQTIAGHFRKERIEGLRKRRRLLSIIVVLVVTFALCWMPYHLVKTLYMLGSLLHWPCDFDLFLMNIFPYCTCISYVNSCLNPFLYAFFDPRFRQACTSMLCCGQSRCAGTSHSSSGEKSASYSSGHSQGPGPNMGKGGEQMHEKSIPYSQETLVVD

In the case of `Cc1cc(N=O)c(C(C)C)cc1O`, the EC50 is > 79 µM (inactive).

`COc1cccc(S(=O)(=O)O/N=C2\C=C(C(C)C)C(=O)C=C2C)c1`: the EC50 was 5.23 µM.

As for `COc1cccc(S(=O)(=O)O/N=C2\C=C(C3CCCCC3)C(=O)C=C2C)c1`, the EC50 was 5.53 µM.

Turning to `CC1=CC(=O)C(C2CCCCC2)=C/C1=N\OS(=O)(=O)c1ccccc1Cl`, the EC50 was 6.5 µM.

Regarding `CC1=CC(=O)C(C(C)(C)C)=C/C1=N/OS(=O)(=O)c1cccc(C)c1`, the EC50 is 9.59 µM.

For the molecule `CC1=CC(=O)C(C(C)(C)C)=C/C1=N\OS(=O)(=O)c1c(Cl)cccc1Cl`, the EC50 is 7.9 µM.

Regarding `N#Cc1ccc(S(=O)(=O)ON=C2C=CC(=O)C(c3ccccc3)=C2)cc1`, the EC50 was > 79 µM (inactive).

Consider `CC1=CC(=O)C(C(C)C)=C/C1=N/OS(=O)(=O)c1cccc(Br)c1`, for which the EC50 was 3.16 µM.

As for `CC1=CC(=O)C(C(C)C)=C/C1=N\OS(=O)(=O)c1ccccc1Cl`, the EC50 is 1.94 µM.

On to `CC1=CC(=O)C(C(C)(C)C)=C/C1=N/OS(=O)(=O)c1cccc(Br)c1`, for which the EC50 entry is “inactive”.

For the molecule `CC1=CC(=O)C(C(C)C)=C/C1=N\OS(=O)(=O)c1cccc(Cl)c1`, the EC50 was 3.17 µM.

In the case of `CC1=CC(=O)C(C(C)C)=C/C1=N/OS(=O)(=O)c1cccc(C#N)c1`, the EC50 was 1.96 µM.

Consider `CC1=CC(=O)C(C(C)C)=C/C1=N/OS(=O)(=O)c1cccc(C)c1`, for which the EC50 is 5.68 µM.

As for `CC1=CC(=O)C(C(C)C)=C/C1=N\OS(=O)(=O)c1cn(C)cn1`, the EC50 entry is “inactive”.

Turning to `CC(C)C1=CC(=NOS(=O)(=O)c2ccccc2)C=CC1=O`, the EC50 was 4.96 µM.

Regarding `CC1=CC(=O)C(C2CCCCC2)=C/C1=N\OS(=O)(=O)c1c(Cl)cccc1Cl`, the concentration for a half-maximal effect (EC50) is 3.59 µM.

Turning to `CC1=CC(=O)C(C2CCCCC2)=C/C1=N/OS(=O)(=O)c1cccc(C#N)c1`, the concentration for a half-maximal effect (EC50) is 5.13 µM.

Regarding `Cc1cc(O)c(C(C)(C)C)cc1N=O`, the EC50 is > 79 µM (inactive).

Turning to `CC1=CC(=O)C(C(C)C)=C/C1=N\OS(=O)(=O)C1CCCCC1`, the EC50 result was “inactive”.

With `CC1=CC(=O)C(C2CCCCC2)=C/C1=N/OS(=O)(=O)c1cccc(C)c1`, the EC50 was 5.49 µM.

For `CC1=CC(=O)C(C2CCCCC2)=C/C1=N\OS(=O)(=O)c1cn(C)cn1`, the EC50 was 6.36 µM.

With `CC1=CC(=O)C(C(C)C)=C/C1=N\OS(=O)(=O)c1c(Cl)cccc1Cl`, the EC50 was 3.53 µM.

As for `CC1=CC(=O)C(C(C)(C)C)=C/C1=N\OS(=O)(=O)c1ccccc1Cl`, the EC50 was 8.69 µM.

With `CC1=CC(=O)C(C2CCCCC2)=C/C1=N\OS(=O)(=O)c1cccc(Cl)c1`, the EC50 was 2.61 µM.

With `CC1=CC(=O)C(C(C)(C)C)=C/C1=N/OS(=O)(=O)c1cccc(C#N)c1`, the EC50 was 3.21 µM.

Turning to `COc1cccc(S(=O)(=O)O/N=C2\C=C(C(C)(C)C)C(=O)C=C2C)c1`, the EC50 is 7.96 µM.

Consider `O=C1C=CC(=NOS(=O)(=O)c2ccccc2)C=C1c1ccccc1`, for which the EC50 is > 79 µM (inactive).

On to `CC1=CC(=O)C(C(C)(C)C)=C/C1=N\OS(=O)(=O)C1CCCCC1`, for which the EC50 entry was “inactive”.

For `CC1=CC(=O)C(C2CCCCC2)=C/C1=N/OS(=O)(=O)c1cccc(Br)c1`, the EC50 was 6.03 µM.

For the molecule `CC1=CC(=O)C(C(C)(C)C)=C/C1=N\OS(=O)(=O)c1cccc(Cl)c1`, the EC50 is 7.8 µM.

Turning to `CC1=CC(=O)C(C(C)(C)C)=C/C1=N\OS(=O)(=O)c1cn(C)cn1`, the EC50 was 10 µM.

Broadly, the EC50 is the concentration giving half of the maximal effect.
